Assay results reported in ChEMBL document CHEMBL2062391, “Antiausterity agents from Uvaria dac and their preferential cytotoxic activity against human pancreatic cancer cell lines in a nutrient-deprived condition” (J Nat Prod, 2012).
Calls of active or inactive are those of the source. The calls are words filed in the database; no cut-off is given here.

Columns and labels:
PANC-1 [1] = assay: Induction of morphological changes in human PANC1 cells assessed as plasma membrane rupture at 25 uM after 24 hrs by inverted-phase contrast microscopic analysis; format: functional, cell-based
Procedure, shortened: (§1)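 Cells (1 × 10^6) were seeded in 60 mm dishes and attached over 24 h in a humidified CO2 incubator. They were washed twice with PBS and treated at 25 μM in DMEM or NDM, alongside controls. After 24 h, cells were viewed by phase-contrast on an inverted microscope with a 40× objective and photographed.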

MIA PaCa-2 [2] = assay: Cytotoxicity against human MIAPaCa2 cells grown in nutrient-rich medium after 24 hrs by WST8 assay; format: cell-based; conditions: mia paca-2, 24 h
Procedure, shortened: (§2)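 Cells seeded at 2 × 10^4/well and grown 24 h in fresh DMEM or RPMI-1640 at 37 °C, 5% CO2. After a PBS wash, the medium was replaced with serially diluted samples in DMEM (nutrient-rich) or NDM. After 24 h, DMEM with 10% WST-8 solution was added. A450 was read after 3 h. Viability (%) was taken from the mean of three wells, blank-corrected against the control. PC50 is 50% kill in NDM without toxicity in DMEM.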

PSN1 [3] = assay: Cytotoxicity against human PSN1 cells grown in nutrient-rich medium after 24 hrs by WST8 assay; format: cell-based; conditions: psn1, 24 h; procedure, shortened: as §2
PSN1 [4] = assay: Cytotoxicity against human PSN1 cells grown in nutrient-deprived medium after 24 hrs by WST8 assay; format: functional; procedure, shortened: as §2
[5] = Cytotoxicity against human KLM1 cells grown in nutrient-rich medium after 24 hrs by WST8 assay; format: cell-based; conditions: klm1, 24 h; procedure, shortened: as §2
PANC-1 [6] = assay: Cytotoxicity against human PANC1 cells grown in nutrient-deprived medium after 24 hrs by WST8 assay; format: functional; procedure, shortened: as §2
MIA PaCa-2 [7] = assay: Cytotoxicity against human MIAPaCa2 cells grown in nutrient-deprived medium after 24 hrs by WST8 assay; format: functional; procedure, shortened: as §2
PANC-1 [8] = assay: Induction of morphological changes in human PANC1 cells assessed as loss of cellular content at 25 uM after 24 hrs by inverted-phase contrast microscopic analysis; format: functional, cell-based; procedure, shortened: as §1
KLM1 = assay: (§3) Cytotoxicity against human KLM1 cells grown in nutrient-deprived medium after 24 hrs by WST8 assay; format: functional; procedure, shortened: as §2
[9] = as §3; format: functional; procedure, shortened: as §2
PANC-1 [10] = assay: Induction of morphological changes in human PANC1 cells assessed as rounding of cells at 25 uM after 24 hrs by inverted-phase contrast microscopic analysis; format: functional, cell-based; procedure, shortened: as §1
PANC-1 [11] = assay: Cytotoxicity against human PANC1 cells grown in nutrient-rich medium after 24 hrs by WST8 assay; format: cell-based; conditions: panc-1, 24 h; procedure, shortened: as §2

SMILES | Activity (PANC-1 [1]) | Activity (MIA PaCa-2 [2]) | Activity (PSN1 [3]) | Activity (PSN1 [4]) | PC50 (PSN1 [4]) | Activity [5] | Activity (PANC-1 [6]) | PC50 (PANC-1 [6]) | Activity (MIA PaCa-2 [7]) | PC50 (MIA PaCa-2 [7]) | Activity (PANC-1 [8]) | Activity (KLM1) | PC50 [9] | Activity (PANC-1 [10]) | Activity (PANC-1 [11])
O=C(OC[C@@]1(O)C(=O)C=C[C@H]2[C@@H]1[C@H]1C=C[C@@H]2C(=O)[C@]1(O)COC(=O)c1ccccc1)c1ccccc1 | Active | Non-toxic | Non-toxic | Dose-dependent effect | 32.6 µM | Non-toxic | Dose-dependent effect | 14.5 µM | Dose-dependent effect | 17.5 µM | Active | Dose-dependent effect | 32.7 µM | Active | Non-toxic
COc1ccccc1COC(=O)c1ccccc1 |  | Non-toxic | Non-toxic |  | 185 µM | Non-toxic |  | 137 µM |  | 131 µM |  |  | >200 µM |  | Non-toxic
COc1cc(C[C@H]2C(=O)OC[C@@H]2Cc2ccc(OC)c(OC)c2)ccc1O [ARCTIGENIN] |  | Non-toxic | Non-toxic |  | 1.9 µM | Non-toxic |  | 1.7 µM |  | 0.67 µM |  |  | 1.5 µM |  | Non-toxic
Nc1ccn([C@@H]2O[C@H](CO)[C@@H](O)C2(F)F)c(=O)n1 [GEMCITABINE] |  | Non-toxic | Non-toxic |  | >200 µM | Non-toxic |  | >200 µM |  | >200 µM |  |  | >200 µM |  | Non-toxic
C/C(=C\COC(=O)c1ccccc1)COC(=O)c1ccccc1 [UVARIDACANE A] |  | Non-toxic | Non-toxic |  | 96.5 µM | Non-toxic |  | 72.3 µM |  | 56.3 µM |  |  | 122 µM |  | Non-toxic
C/C(=C\COC(=O)/C=C/c1ccccc1)COC(=O)c1ccccc1 [UVARIDACANE B] |  | Non-toxic | Non-toxic |  | 143 µM | Non-toxic |  | 134 µM |  | 57.8 µM |  |  | >200 µM |  | Non-toxic
CC(=O)O[C@H]1C(COC(=O)c2ccccc2)=C[C@@H](O)[C@@H](O)[C@H]1OC(=O)c1ccccc1 [UVARIDACOL A] |  | Non-toxic | Non-toxic |  | 173 µM | Non-toxic |  | 102 µM |  | 192 µM |  |  | 83 µM |  | Non-toxic
CO[C@@H]1C=C(COC(=O)c2ccccc2)[C@H](OC(C)=O)[C@H](OC(=O)c2ccccc2)[C@@H]1O [UVARIDACOL B] |  | Non-toxic | Non-toxic |  | 158 µM | Non-toxic |  | 69.8 µM |  | 147 µM |  |  | >200 µM |  | Non-toxic
O=C(OCC1=C[C@H](O)[C@H](O)[C@@H](OC(=O)c2ccccc2)[C@@H]1O)c1ccccc1 [UVARIDACOL C] |  | Non-toxic | Non-toxic |  | 152 µM | Non-toxic |  | 72.9 µM |  | 115 µM |  |  |  |  | Non-toxic
CC(=O)O[C@@H]1C(COC(=O)c2ccccc2)=C[C@H]2O[C@H]2[C@H]1OC(=O)c1ccccc1 [UVARIDAPOXIDE A] |  | Non-toxic | Non-toxic |  | 80.1 µM | Non-toxic |  | 112 µM |  | 100 µM |  |  | 159 µM |  | Non-toxic
